Measurements from ChEMBL document CHEMBL4400556, “β-Lactones: A Novel Class of Ca2+-Independent Phospholipase A2 (Group VIA iPLA2) Inhibitors with the Ability To Inhibit β-Cell Apoptosis” (J Med Chem, 2019).

Key:
[1] = molecular target: T1, 85/88 kDa calcium-independent phospholipase A2 (Homo sapiens) (UniProt O60733); assay: Inhibition of human recombinant G6A iPLA2 at 0.091 mole fraction using arachidonyl-1-14C PAPC and PAPC incubated for 30 mins by HPLC-MS analysis based radioactivity-based group specific mixed micelle assay relative to control
T1 sequence (whole entry): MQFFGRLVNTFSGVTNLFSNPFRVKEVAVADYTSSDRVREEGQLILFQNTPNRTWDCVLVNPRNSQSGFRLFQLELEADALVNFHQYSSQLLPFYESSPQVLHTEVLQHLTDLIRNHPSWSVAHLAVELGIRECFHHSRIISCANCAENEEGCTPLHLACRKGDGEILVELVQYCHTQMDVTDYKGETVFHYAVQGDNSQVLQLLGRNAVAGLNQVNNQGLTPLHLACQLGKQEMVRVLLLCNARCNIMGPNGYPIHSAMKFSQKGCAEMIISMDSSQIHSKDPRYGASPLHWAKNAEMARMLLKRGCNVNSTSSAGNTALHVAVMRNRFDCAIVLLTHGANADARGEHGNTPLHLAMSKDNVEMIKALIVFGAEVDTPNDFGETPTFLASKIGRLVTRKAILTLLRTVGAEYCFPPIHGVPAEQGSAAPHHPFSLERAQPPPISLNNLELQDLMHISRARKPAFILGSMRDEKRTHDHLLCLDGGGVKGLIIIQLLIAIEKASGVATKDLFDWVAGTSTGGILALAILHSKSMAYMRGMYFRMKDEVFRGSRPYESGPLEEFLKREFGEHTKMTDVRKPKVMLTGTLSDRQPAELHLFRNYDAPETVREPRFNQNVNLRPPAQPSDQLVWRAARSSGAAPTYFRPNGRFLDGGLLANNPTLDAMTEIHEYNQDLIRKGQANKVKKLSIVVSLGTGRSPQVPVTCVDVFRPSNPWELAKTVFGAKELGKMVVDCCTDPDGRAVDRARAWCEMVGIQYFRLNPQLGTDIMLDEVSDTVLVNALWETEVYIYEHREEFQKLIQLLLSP
In short: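 Human recombinant GVIA iPLA2, radioactivity mixed-micelle assay. Substrate: 400 μM Triton X-100, 98.3 μM PAPC, 1.7 μM arachidonyl-1-14C PAPC. Buffer: 100 mM HEPES pH 7.5, 2 mM ATP, 4 mM DTT. Screened at 0.091 mole fraction from DMSO.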

[2] = molecular target: T2, Cytosolic phospholipase A2 (Homo sapiens) (UniProt P47712); assay: Inhibition of human recombinant G4A cPLA2 at 0.091 mole fraction using arachidonyl-1-14C PAPC , PAPC and PIP2 incubated for 30 mins by HPLC-MS analysis based radioactivity-based group specific mixed micelle assay
T2 sequence (whole entry): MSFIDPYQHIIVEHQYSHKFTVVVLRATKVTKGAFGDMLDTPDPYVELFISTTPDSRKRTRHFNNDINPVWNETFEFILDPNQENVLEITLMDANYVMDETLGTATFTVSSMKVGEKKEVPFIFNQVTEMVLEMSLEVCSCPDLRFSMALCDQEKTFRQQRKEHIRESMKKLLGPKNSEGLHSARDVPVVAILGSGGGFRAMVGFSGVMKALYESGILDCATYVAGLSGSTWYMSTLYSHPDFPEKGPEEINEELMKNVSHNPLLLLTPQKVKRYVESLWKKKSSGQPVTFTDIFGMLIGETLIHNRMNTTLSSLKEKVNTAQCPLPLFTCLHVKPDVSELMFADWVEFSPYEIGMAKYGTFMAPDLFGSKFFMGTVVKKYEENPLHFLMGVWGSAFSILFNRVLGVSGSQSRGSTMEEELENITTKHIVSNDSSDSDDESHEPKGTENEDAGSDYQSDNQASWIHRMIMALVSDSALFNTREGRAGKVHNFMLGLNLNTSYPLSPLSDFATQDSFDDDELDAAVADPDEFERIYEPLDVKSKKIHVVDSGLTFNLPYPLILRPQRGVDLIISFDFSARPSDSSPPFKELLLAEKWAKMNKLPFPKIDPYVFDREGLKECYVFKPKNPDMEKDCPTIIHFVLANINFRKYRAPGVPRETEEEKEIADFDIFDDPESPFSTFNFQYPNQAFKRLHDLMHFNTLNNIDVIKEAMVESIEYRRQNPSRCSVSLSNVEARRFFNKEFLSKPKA
In short: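 Human recombinant GIVA cPLA2, radioactivity mixed-micelle assay. Substrate: 400 μM Triton X-100, 95.3 μM PAPC, 1.7 μM arachidonyl-1-14C PAPC, 3 μM PIP2. Buffer: 100 mM HEPES pH 7.5, 90 μM CaCl2, 2 mM DTT, 0.1 mg/ml BSA. Screened at 0.091 mole fraction from DMSO stock. XI(50) fitted from % inhibition vs log mole fraction.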

Homo sapiens = species: Homo sapiens; assay: Inhibition of human recombinant G5 sPLA2 at 0.091 mole fraction using arachidonyl-1-14C PAPC and PAPC by HPLC-MS analysis based radioactivity-based group specific mixed micelle assay relative to control
In short: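 Human recombinant GV sPLA2, radioactivity mixed-micelle assay. Substrate: 400 μM Triton X-100, 98.3 μM PAPC, 1.7 μM arachidonyl-1-14C PAPC. Buffer: 50 mM Tris-HCl pH 8.0, 5 mM CaCl2. Compound added from DMSO at 0.091 mole fraction; percent inhibition measured.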

SMILES	inhibition [1] [%]	inhibition [2] [%]	inhibition (Homo sapiens) [%]
CC(C)C1OC(=O)C1CCCc1ccccc1 (centres undefined)	93	85	29
CC1OC(=O)C1CCCc1ccc2ccccc2c1 (centres undefined)	89	85	26
CCC1OC(=O)C1CCCc1ccc2ccccc2c1 (centres undefined)	93	85	29
CCCC1OC(=O)C1CCCCc1ccc2ccccc2c1 (centres undefined)	97	71	
CCCC1OC(=O)C1CCCCc1ccccc1 (centres undefined)	100	84	
CCCC1OC(=O)C1CCCc1ccc(OC)cc1 (centres undefined)	96	76	
CCCC1OC(=O)C1CCCc1ccc2ccccc2c1 (centres undefined)	98	77	
CCCC1OC(=O)C1CCCc1ccccc1 (centres undefined)	96	81	
CCCCCCC1OC(=O)C1CCCc1ccc(-c2ccccc2)cc1 (centres undefined)	78	58	40
CCCCCCC1OC(=O)C1CCCc1ccc2ccccc2c1 (centres undefined)	59	54	40
CCCCCCC1OC(=O)C1CCCc1ccccc1 (centres undefined)	89	91	47
COc1ccc(CCCCC(=O)C(F)(F)C(F)(F)F)cc1			33
